For 167 variants, yeast fitness results are on record in the RNAGym collection of RNA variant scans (doi:10.1126/science.aae0568).

B1: tRNA (parent)
chain: GUUCCGUUGGCGUAAUGGUAACGCGUCUCCCUCCUAAGGAGAAGACUGCGGGUUCGAGUCCCGUACGGAACG

Variants at the floor of the assay were thinned out.

In this series the parent is B1. In words: yeast fitness relative to wild type (ratio to wild type); higher = fitter; tRNA-Arg(CCU), competitive growth, 37 C, YPD. In a few lines:
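Start and end populations of a pooled competition were compared by 100-nucleotide paired-end sequencing of gene amplicons. The Saccharomyces cerevisiae strains carried tRNA-Arg(CCU) gene variants at the native genomic locus, synthesised with a 3% per-site mutation rate at 69 sites, and competed in YPD at 37°C for 24 hours in six parallel replicates. Darwinian fitness relative to wild type was based on the change in genotype frequencies. Genotypes required ≥ 100 starting reads, and estimates < 0.5 were set to 0.5.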
With U3G C46U U59A, the yeast fitness came out at 0.562.
Turning to U3C C22G C27G C31G C61G A69U, the yeast fitness was 0.615.
On to A21G A57G C66G, for which the yeast fitness amounted to 0.599.
With U19G A20U C27G G58A the figure was 0.527; with G25A U47C C60U, 0.587; with C5U A42G A45U C60G, ≤ 0.5.
As for U28C C33A A42C A45U A69C, the yeast fitness amounted to 0.622.
For C5U G12A C60G, the yeast fitness was ≤ 0.5.
Consider C4A C5U U19A C66A, for which the yeast fitness was ≤ 0.5.
Turning to C5G G25A G48A, the yeast fitness came to 0.724.
With A14U C30U C34U A45U the figure was ≤ 0.5.
Regarding A20C C34U C66U, the yeast fitness was found to be 0.543.
Regarding C34G U64A, the yeast fitness is 0.654.
For G9C C22G C33A the value was 0.598; for U2G G6A C27U G39C, ≤ 0.5.
For G25C G41C A70C, the yeast fitness is 0.559.
With G39A C61G A70U the figure was ≤ 0.5.
Regarding C4A U53A, the yeast fitness was 0.769.
With A20U G48C U53C G68C the figure was ≤ 0.5.
Turning to C22A A70U, the yeast fitness stood at 1.01.
For A15C C46U G50A the value was 0.711; for G9C C11G C24U C31U U59G A70C, ≤ 0.5.
For A42G C61U the value was 0.853; for U26C C30U C61A, 0.571.
On to C4U U16C C34A A42U, for which the yeast fitness was 0.726.
On to U19G C24A A40C A45U, for which the yeast fitness was ≤ 0.5.
Regarding A15U C22G G25A C31U A57C U64A G68A, the yeast fitness was ≤ 0.5.
As for C4A C24U C29U, the yeast fitness is ≤ 0.5.
As for U2A A57U G68C, the yeast fitness is ≤ 0.5.
On to C34G A36U G58A, for which the yeast fitness is 0.605.
For G6A U19C U28G U32A G38C the value was ≤ 0.5.
For the variant U3G G6A G17C C31G, the yeast fitness was ≤ 0.5.
U2G G25A: the yeast fitness was 0.986.
With G25A G50C U54C the figure was 0.627.
For the variant U32C C66A, the yeast fitness is 0.702.
On to A20C G48A C49A, for which the yeast fitness came out at 0.557.
With C11U C22G G52C G56C the figure was ≤ 0.5; with U7G C27U A57C A70U, ≤ 0.5.
On to C5G U35C C66U, for which the yeast fitness was found to be 0.546.
Turning to U3A A21G U35A A40U U54C, the yeast fitness is ≤ 0.5.
Turning to C4G C49G, the yeast fitness came to 0.682.
With A20G C24G C27U C62A C66A the figure was ≤ 0.5; with U3A A65U, 0.704.
In the case of U28G A42C A57C, the yeast fitness was 0.627.
Take C5U C24U A36G C46A U47C C55A: the yeast fitness was ≤ 0.5.
G12C C46A: the yeast fitness came to 0.928.
For U2A A20C C66U, the yeast fitness came out at 0.753.
On to C11A A42G C61A, for which the yeast fitness came out at 0.618.
With U47C A65G G68C the figure was 0.546; with G10A C31U G38C, 0.512; with U2G U8C C22U C24G U32C A37G A69G A70G, ≤ 0.5.
For C27U A40G G44A, the yeast fitness is 0.513.
With U3C G67A the figure was 0.871; with C34U C61A, 0.563.
Take C60U C61G G67A: the yeast fitness was ≤ 0.5.
On to C22G A37U A43U A65C, for which the yeast fitness was ≤ 0.5.
For the variant U19C C24U U64A, the yeast fitness came out at 0.73.
For C29G A40C A43G A45C U47C C62U A69C, the yeast fitness is ≤ 0.5.
For G17A G68C the value was 0.928.
Turning to A36U G56C, the yeast fitness is 0.563.
Take C4U U64A: the yeast fitness stood at 0.852.
For the variant U7C C11G U13A C29U A69U, the yeast fitness is ≤ 0.5.
For the variant A20G C49U A69C, the yeast fitness is 0.786.
Turning to G10A G23C A45G A65U, the yeast fitness was ≤ 0.5.
With U3C G9A G48C the figure was 0.784.
As for A42G G58A, the yeast fitness was 0.879.
For C4A C24G G63A C66A the value was ≤ 0.5.
Take G10C C62A: the yeast fitness turned out to be 0.515.
For the variant U8C C29U, the yeast fitness amounted to 0.937.
Consider G50C U54A C61A, for which the yeast fitness was 0.676.
For C4U C27G A65U A70G the value was ≤ 0.5; for C24U G68A A70C, 0.656.
As to G38A U59G, the yeast fitness worked out at 0.705.
For the variant C31G A70C, the yeast fitness came out at 0.689.
Consider C34A C46U A65C, for which the yeast fitness worked out at 0.569.
With G10A G50A G51A the figure was ≤ 0.5.
Consider C31U C33U, for which the yeast fitness turned out to be 0.723.
Turning to G38U A69C, the yeast fitness is 0.892.
For C5A A20G C49A the value was 0.568; for U8A C31A, 0.605; for C5U A40U A42C A65U, ≤ 0.5.
With A40G C46A the figure was 1.04; with U7G A37U A70U, 0.542; with U8A C34U U35A C46U A70U, ≤ 0.5.
Turning to U59C A65C, the yeast fitness came to 0.837.
As for U8C U32C G44A G56A, the yeast fitness was ≤ 0.5.
With C4G G6A U47A the figure was 0.61; with G17A G18C, 0.63; with G18C G44A C62G, ≤ 0.5.
Turning to C5G G9C U47C A65U, the yeast fitness is ≤ 0.5.
Turning to G9A C24G G41C U53C G58U, the yeast fitness is ≤ 0.5.
Turning to U8A A70U, the yeast fitness is 0.813.
In the case of C4U U16G A43U, the yeast fitness worked out at 1.13.
Turning to A15G A42C A45C G48A, the yeast fitness was 0.63.
On to A40G G58A A69U, for which the yeast fitness was 1.04.
Consider A20G C29A A65C, for which the yeast fitness was determined as 0.544.
With U7G A21U C29A C55A A69U the figure was ≤ 0.5.
Turning to C4U A40U A42U C46U, the yeast fitness was ≤ 0.5.
On to G63A G67C, for which the yeast fitness is 0.707.
On to G18A U64C, for which the yeast fitness was found to be 0.66.
With C33G U35C U59A A69U the figure was 0.657; with C11A G18A G67A, ≤ 0.5.
For U32C A43C A69G, the yeast fitness was ≤ 0.5.
On to A14G C29U G41A U54G C55U A69U, for which the yeast fitness is ≤ 0.5.
With U13A C66U the figure was 0.857; with C5G G23C C31G C60A A70U, ≤ 0.5.
With A42U A57C, the yeast fitness was determined as 0.681.
As for U35A C46G C49U, the yeast fitness was found to be 0.527.
As to C5U C27U, the yeast fitness worked out at 1.09.
For G44A G56A U59A the value was 0.575.
With G9A A21G U59A the figure was 0.731; with G17A C55A, 0.547; with C30U U32G A37G G63A, ≤ 0.5.
With C4G C5U C49A the figure was ≤ 0.5; with G12C C34A G58C A65C A69C, ≤ 0.5; with A45C U59G, 0.713.
G17C A20U G52C: the yeast fitness was ≤ 0.5.
With G23A C30U, the yeast fitness is 0.68.
For the variant C27A G58A, the yeast fitness stood at 0.849.
Consider C29A A42U U64C A69C, for which the yeast fitness is ≤ 0.5.
With G23A A36G C61U A65U, the yeast fitness is ≤ 0.5.
With C24G U28G C29G U35G U47A, the yeast fitness is 0.606.
With U8C A14U G48C A70C the figure was ≤ 0.5.
With C5U C49U, the yeast fitness was found to be 0.953.
Consider A43G U53G C55A G56C A57G G58A U59G C60U A65C, for which the yeast fitness was ≤ 0.5.
Take U3A A15G C24A: the yeast fitness was ≤ 0.5.
On to A15G A21C C24U, for which the yeast fitness was ≤ 0.5.
As for G18A A70U, the yeast fitness came out at 0.956.
As to G6A U26A, the yeast fitness is 0.95.
U7C C27U C29A G58C: the yeast fitness is ≤ 0.5.
With C11G G12A C31G, the yeast fitness was ≤ 0.5.
With C4A C11G G51C the figure was ≤ 0.5.
Turning to C22A C33U U54G, the yeast fitness is ≤ 0.5.
Regarding A14U G41C U59A C61A C66U G68C, the yeast fitness is ≤ 0.5.
On to C11U A20U U32A G39A A65C, for which the yeast fitness is ≤ 0.5.
Turning to C24A G67A, the yeast fitness amounted to 0.709.
With U3A C11A A69C, the yeast fitness was ≤ 0.5.
For G9C C49G G50A C60G A65G A70G, the yeast fitness was ≤ 0.5.
With U7G C11G C34U A37U C46A G51A the figure was ≤ 0.5; with C29G G48C C61A, 0.564.
Regarding U3A G9A A14C, the yeast fitness worked out at 0.551.
Regarding C29U C33G G44C U64C, the yeast fitness was ≤ 0.5.
Take A45U G68A A70C: the yeast fitness was determined as 0.641.
With C11A C34A A40G G44C A70U, the yeast fitness is ≤ 0.5.
Turning to U3A C27G C31U C33U A42C C66U A70C, the yeast fitness is ≤ 0.5.
With G12A C33A G51C the figure was ≤ 0.5.
As to C27G C30U U32C G51C, the yeast fitness was determined as 0.603.
As to U13C A20G C46U U47A, the yeast fitness was ≤ 0.5.
With G10A C31A G41A A45U G58C the figure was ≤ 0.5; with C30U C31G A65C, 0.821.
As to U47G G52A C61A G67C, the yeast fitness was ≤ 0.5.
Regarding C34A A43C G67A, the yeast fitness amounted to 0.537.
Regarding U8A C29U C33U U53A U59G, the yeast fitness was ≤ 0.5.
In the case of U2G G52C C61G, the yeast fitness was ≤ 0.5.
For A20G C49A the value was 0.655; for G25A A57U, 0.772.
For A20C A21U C27G U32C U35G, the yeast fitness was ≤ 0.5.
In the case of G12C G48C A70U, the yeast fitness came out at 0.539.
With A36G G48A C49U, the yeast fitness stood at 0.606.
As to C24U C30G A45C A70C, the yeast fitness was ≤ 0.5.
As to C5G C29A G58C U64G, the yeast fitness came out at 0.545.
As to C27G C33G G44A, the yeast fitness is 0.669.
As for C22G A65C, the yeast fitness amounted to 0.863.
On to C27G C55A G58A, for which the yeast fitness is ≤ 0.5.
As for U2C G44A A70C, the yeast fitness stood at 0.884.
As for C11U U26G U32A A43C U53C A70U, the yeast fitness was ≤ 0.5.
For C31G U32C, the yeast fitness turned out to be 0.754.
